Data set [1] deals with LNCaP. Description: Induction of cell cycle arrest in human LNCaP cells with IR-induced DNA damage assessed as reduction in number of cells at G2 phase at 10 uM incubated for 24 hrs in the presence of 5 Gy by PI-staining-based flow cytometry analysis. Format: functional. Summed up: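 LNCaP cells given 5 Gy x-ray alone or with agent (10 μm, 24 h). Propidium iodide staining and flow cytometric DNA content analysis of cell cycle phases; performed in triplicate.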

Data set [2] concerns the target RAC-alpha serine/threonine-protein kinase (Homo sapiens, UniProt P31749). Description: Inhibition of AKT1 (unknown origin) in the presence of [33P]ATP by kinase hotspot assay.
For data set [3], the target named is Glycogen synthase kinase-3 alpha (Homo sapiens, UniProt P49840). Description: Inhibition of GSK3alpha (unknown origin) in the presence of [33P]ATP by kinase hotspot assay.
In data set [4] the test system is LNCaP. Description: Induction of cell cycle arrest in human LNCaP cells with IR-induced DNA damage assessed as reduction in proportion of cells at G2 phase at 5 uM incubated for 24 hrs in the presence of 5 Gy by PI-staining-based flow cytometry analysis. Format: functional. Also on record: scale not given: the % may be the effect or the level left. Summed up:
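LNCaP cells left untreated, given 5 Gy x-ray, inhibitor (5 μm, 24 h), or both; harvested 16 h after irradiation. Nuclei processed with trypsin, trypsin inhibitor/RNase A, then propidium iodide; DNA content of 20,000 cells by flow cytometry, cell cycle modelled. Three independent experiments.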
For orientation: A flow cytometer gives signals particle by particle.

Data set [5] concerns the target Serine/threonine-protein kinase Sgk1 (Homo sapiens, UniProt O00141). Description: Inhibition of SGK1 (unknown origin) in the presence of [33P]ATP by kinase hotspot assay.
For data set [6], the target named is Tyrosine-protein kinase BTK (Homo sapiens, UniProt Q06187). Description: Inhibition of BTK (unknown origin) in the presence of [33P]ATP by kinase hotspot assay.
Data set [7] has as its target Serine/threonine-protein kinase Chk1 (Homo sapiens, UniProt O14757). Description: Inhibition of CHK1 (unknown origin) in the presence of [33P]ATP by kinase hotspot assay.
Data set [8] has as its target Tyrosine-protein kinase ABL1 (Homo sapiens, UniProt P00519). Description: Inhibition of ABL1 (unknown origin) in the presence of [33P]ATP by kinase hotspot assay.
Data set [9] deals with LNCaP. Briefly: Antitumor activity against irradiated human LNCaP-caAck expressing cells xenografted mouse assessed as reduction in ATM expression level at 4 mg/kg on 7th day by immunohistochemical staining. Format: functional, organism-based. In short, it runs like this: (§1)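 Irradiated (1.5 Gy) LNCaP-caAck xenografts in castrated nude mice dosed 4 mg/kg from day 7 (DMSO control) were excised, fixed, paraffin-embedded and sectioned. Sections stained with H&E, or for ATM by IHC: citrate pH 6.0 retrieval at 95 °C 30 min, rabbit monoclonal ATM antibody 1:300 overnight 4 °C, biotin secondary/streptavidin-peroxidase, DAB, hematoxylin counterstain.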
A general note: In xenograft studies the graft and the host belong to different species.

Data set [10] concerns the target RAC-gamma serine/threonine-protein kinase (Homo sapiens, UniProt Q9Y243). Briefly: Inhibition of AKT3 (unknown origin) in the presence of [33P]ATP by kinase hotspot assay.
In data set [11] the target is Tyrosine-protein kinase JAK2 (Homo sapiens, UniProt O60674). Description: Inhibition of JAK2 (unknown origin) in the presence of [33P]ATP by kinase hotspot assay.
Data set [12] relates to LNCaP. Description: Induction of cell cycle arrest in human LNCaP cells with IR-induced DNA damage assessed as high number of cells with DSBs at 5 uM after 5 hrs in the presence of 15 Gy by flow cytometry analysis. Format: functional, cell-based.
Data set [13] deals with Inhibitor of nuclear factor kappa-B kinase subunit alpha (Homo sapiens, UniProt O15111). Description: Inhibition of IKKalpha (unknown origin) in the presence of [33P]ATP by kinase hotspot assay.
A further data set deals with Insulin receptor (Homo sapiens, UniProt P06213). Briefly: Inhibition of IR (unknown origin) in the presence of [33P]ATP by kinase hotspot assay.
Data set [14] addresses Phosphatidylinositol 4,5-bisphosphate 3-kinase catalytic subunit beta isoform (Homo sapiens, UniProt P42338). Description: Inhibition of PI3Kbeta (unknown origin) in the presence of [33P]ATP by kinase hotspot assay.
Data set [15] deals with Platelet-derived growth factor receptor alpha (Homo sapiens, UniProt P16234). Briefly: Inhibition of PDGFRalpha (unknown origin) in the presence of [33P]ATP by kinase hotspot assay.
In another data set the target is Wee1-like protein kinase (Homo sapiens, UniProt P30291). Description: Inhibition of WEE1 (unknown origin) in the presence of [33P]ATP by kinase hotspot assay.
Data set [16] in a line: Toxicity in mouse assessed as change in body weight. The conditions noted are these: in vivo. In short, it runs like this:
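Body weight of castrated nude mice bearing LNCaP-caAck xenografts tracked during dosing at 4 mg/kg per injection (day 7, then days 11–27 every 4 days) versus DMSO-injected controls; morbidity also noted.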

In data set [17] the test system is LNCaP. Description: Antitumor activity against irradiated human LNCaP-caAck expressing cells xenografted mouse assessed as necrosis at 4 mg/kg on 7th day by Hematoxylin and eosin staining. Format: functional, organism-based. In short, it runs like this: as §1
For data set [18], the target named is Tyrosine-protein kinase receptor UFO (Homo sapiens, UniProt P30530). Description: Inhibition of AXL (unknown origin) in the presence of [33P]ATP by kinase hotspot assay.
The target in data set [19] is Serine/threonine-protein kinase mTOR (Homo sapiens, UniProt P42345). Briefly: Inhibition of mTOR (unknown origin) in the presence of [33P]ATP by kinase hotspot assay.
Data set [20] deals with LNCaP. Briefly: Antitumor activity against irradiated human LNCaP-caAck expressing cells xenografted mouse assessed as reduction in tumor growth at 4 mg/kg on 7th day. Format: functional, organism-based. In short, it runs like this: (§2)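 LNCaP-caAck cells (2 × 10⁶), unirradiated or irradiated 1.5 Gy, in PBS/Matrigel 1:1, injected subcutaneously into flanks of castrated male nude mice. Inhibitor 4 mg/kg per injection on day 7 post-implantation, then days 11, 15, 19, 23, 27; DMSO control; n = 8 per group. Caliper tumor volumes twice weekly; two independent experiments.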

Data set [21] has as its target Tyrosine-protein kinase Lyn (Homo sapiens, UniProt P07948).
Data set [22] has as its system LNCaP. Description: Antitumor activity against irradiated human LNCaP-caAck FLAG-tagged wild-type ATM expressing cells xenografted mouse assessed as inhibition of tumor growth at 4 mg/kg on day 12. The class given is functional, organism-based. Summed up: (§3)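 Castrated male nude mice received LNCaP-caAck cells transfected with FLAG-tagged kinase-dead or wild-type ATM constructs (CMV promoter), irradiated 1.5 Gy before injection. Inhibitor 4 mg/kg per injection starting day 12 after cell injection, then on days 15, 19, 23 and 27; n = 5 mice per group; tumor growth followed.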

The target of data set [23] is Receptor tyrosine-protein kinase erbB-2 (Homo sapiens, UniProt P04626). Description: Inhibition of HER2 (unknown origin) in the presence of [33P]ATP by kinase hotspot assay.
In data set [24] the target is Tyrosine-protein kinase receptor TYRO3 (Homo sapiens, UniProt Q06418). Description: Inhibition of TYRO3 (unknown origin) in the presence of [33P]ATP by kinase hotspot assay.
Data set [25] deals with Tyrosine-protein kinase Lck (Homo sapiens, UniProt P06239). Briefly: Inhibition of LCK (unknown origin) in the presence of [33P]ATP by kinase hotspot assay.
For data set [26], the target named is Vascular endothelial growth factor receptor 2 (Homo sapiens, UniProt P35968). Description: Inhibition of VEGFR2 (unknown origin) in the presence of [33P]ATP by kinase hotspot assay.
Data set [27] addresses Phosphatidylinositol 4,5-bisphosphate 3-kinase catalytic subunit alpha isoform (Homo sapiens, UniProt P42336). Briefly: Inhibition of PI3Kalpha (unknown origin) in the presence of [33P]ATP by kinase hotspot assay.
Data set [28] has as its system LNCaP. Description: Antitumor activity against irradiated human LNCaP-caAck FLAG-tagged KD ATM expressing cells xenografted mouse assessed as inhibition of tumor growth at 4 mg/kg on day 12. Format: functional, organism-based. Summed up: as §3
Data set [29] addresses RAF proto-oncogene serine/threonine-protein kinase (Homo sapiens, UniProt P04049). Briefly: Inhibition of RAF1 (unknown origin) in the presence of [33P]ATP by kinase hotspot assay.
Data set [30] addresses DNA-dependent protein kinase catalytic subunit (Homo sapiens, UniProt P78527). Briefly: Inhibition of DNA-PK (unknown origin) in the presence of [33P]ATP by kinase hotspot assay.
For another data set, the target named is Activated CDC42 kinase 1 (Homo sapiens, UniProt Q07912). Briefly: Inhibition of Ack1 (unknown origin) in the presence of [33P]ATP by kinase hotspot assay.
Data set [31] deals with Mitogen-activated protein kinase 3 (Homo sapiens, UniProt P27361). Description: Inhibition of ERK1 (unknown origin) in the presence of [33P]ATP by kinase hotspot assay.
Data set [32] has as its target Insulin-like growth factor 1 receptor (Homo sapiens, UniProt P08069). Briefly: Inhibition of IGF1R (unknown origin) in the presence of [33P]ATP by kinase hotspot assay.
Data set [33] addresses Serine/threonine-protein kinase pim-1 (Homo sapiens, UniProt P11309). Description: Inhibition of PIM1 (unknown origin) in the presence of [33P]ATP by kinase hotspot assay.
The test system of data set [34] is LNCaP. Description: Antitumor activity against unirradiated human LNCaP-caAck expressing cells xenografted mouse assessed as reduction in tumor growth at 4 mg/kg on 7th day. Format: functional. Also on record: scale not given: the % may be the effect or the level left. In short, it runs like this: as §2
In data set [35] the target is Mitogen-activated protein kinase kinase kinase 8 (Homo sapiens, UniProt P41279). Description: Inhibition of MAP3K8 (unknown origin) in the presence of [33P]ATP by kinase hotspot assay.

Activity calls are given as the source filed them. The rule behind the calls is not given here. Some results are limits rather than exact numbers.

In general, IC50 refers to the point on the concentration scale where inhibition reaches its midpoint.

Sequence of DNA-dependent protein kinase catalytic subunit (P78527 whole entry): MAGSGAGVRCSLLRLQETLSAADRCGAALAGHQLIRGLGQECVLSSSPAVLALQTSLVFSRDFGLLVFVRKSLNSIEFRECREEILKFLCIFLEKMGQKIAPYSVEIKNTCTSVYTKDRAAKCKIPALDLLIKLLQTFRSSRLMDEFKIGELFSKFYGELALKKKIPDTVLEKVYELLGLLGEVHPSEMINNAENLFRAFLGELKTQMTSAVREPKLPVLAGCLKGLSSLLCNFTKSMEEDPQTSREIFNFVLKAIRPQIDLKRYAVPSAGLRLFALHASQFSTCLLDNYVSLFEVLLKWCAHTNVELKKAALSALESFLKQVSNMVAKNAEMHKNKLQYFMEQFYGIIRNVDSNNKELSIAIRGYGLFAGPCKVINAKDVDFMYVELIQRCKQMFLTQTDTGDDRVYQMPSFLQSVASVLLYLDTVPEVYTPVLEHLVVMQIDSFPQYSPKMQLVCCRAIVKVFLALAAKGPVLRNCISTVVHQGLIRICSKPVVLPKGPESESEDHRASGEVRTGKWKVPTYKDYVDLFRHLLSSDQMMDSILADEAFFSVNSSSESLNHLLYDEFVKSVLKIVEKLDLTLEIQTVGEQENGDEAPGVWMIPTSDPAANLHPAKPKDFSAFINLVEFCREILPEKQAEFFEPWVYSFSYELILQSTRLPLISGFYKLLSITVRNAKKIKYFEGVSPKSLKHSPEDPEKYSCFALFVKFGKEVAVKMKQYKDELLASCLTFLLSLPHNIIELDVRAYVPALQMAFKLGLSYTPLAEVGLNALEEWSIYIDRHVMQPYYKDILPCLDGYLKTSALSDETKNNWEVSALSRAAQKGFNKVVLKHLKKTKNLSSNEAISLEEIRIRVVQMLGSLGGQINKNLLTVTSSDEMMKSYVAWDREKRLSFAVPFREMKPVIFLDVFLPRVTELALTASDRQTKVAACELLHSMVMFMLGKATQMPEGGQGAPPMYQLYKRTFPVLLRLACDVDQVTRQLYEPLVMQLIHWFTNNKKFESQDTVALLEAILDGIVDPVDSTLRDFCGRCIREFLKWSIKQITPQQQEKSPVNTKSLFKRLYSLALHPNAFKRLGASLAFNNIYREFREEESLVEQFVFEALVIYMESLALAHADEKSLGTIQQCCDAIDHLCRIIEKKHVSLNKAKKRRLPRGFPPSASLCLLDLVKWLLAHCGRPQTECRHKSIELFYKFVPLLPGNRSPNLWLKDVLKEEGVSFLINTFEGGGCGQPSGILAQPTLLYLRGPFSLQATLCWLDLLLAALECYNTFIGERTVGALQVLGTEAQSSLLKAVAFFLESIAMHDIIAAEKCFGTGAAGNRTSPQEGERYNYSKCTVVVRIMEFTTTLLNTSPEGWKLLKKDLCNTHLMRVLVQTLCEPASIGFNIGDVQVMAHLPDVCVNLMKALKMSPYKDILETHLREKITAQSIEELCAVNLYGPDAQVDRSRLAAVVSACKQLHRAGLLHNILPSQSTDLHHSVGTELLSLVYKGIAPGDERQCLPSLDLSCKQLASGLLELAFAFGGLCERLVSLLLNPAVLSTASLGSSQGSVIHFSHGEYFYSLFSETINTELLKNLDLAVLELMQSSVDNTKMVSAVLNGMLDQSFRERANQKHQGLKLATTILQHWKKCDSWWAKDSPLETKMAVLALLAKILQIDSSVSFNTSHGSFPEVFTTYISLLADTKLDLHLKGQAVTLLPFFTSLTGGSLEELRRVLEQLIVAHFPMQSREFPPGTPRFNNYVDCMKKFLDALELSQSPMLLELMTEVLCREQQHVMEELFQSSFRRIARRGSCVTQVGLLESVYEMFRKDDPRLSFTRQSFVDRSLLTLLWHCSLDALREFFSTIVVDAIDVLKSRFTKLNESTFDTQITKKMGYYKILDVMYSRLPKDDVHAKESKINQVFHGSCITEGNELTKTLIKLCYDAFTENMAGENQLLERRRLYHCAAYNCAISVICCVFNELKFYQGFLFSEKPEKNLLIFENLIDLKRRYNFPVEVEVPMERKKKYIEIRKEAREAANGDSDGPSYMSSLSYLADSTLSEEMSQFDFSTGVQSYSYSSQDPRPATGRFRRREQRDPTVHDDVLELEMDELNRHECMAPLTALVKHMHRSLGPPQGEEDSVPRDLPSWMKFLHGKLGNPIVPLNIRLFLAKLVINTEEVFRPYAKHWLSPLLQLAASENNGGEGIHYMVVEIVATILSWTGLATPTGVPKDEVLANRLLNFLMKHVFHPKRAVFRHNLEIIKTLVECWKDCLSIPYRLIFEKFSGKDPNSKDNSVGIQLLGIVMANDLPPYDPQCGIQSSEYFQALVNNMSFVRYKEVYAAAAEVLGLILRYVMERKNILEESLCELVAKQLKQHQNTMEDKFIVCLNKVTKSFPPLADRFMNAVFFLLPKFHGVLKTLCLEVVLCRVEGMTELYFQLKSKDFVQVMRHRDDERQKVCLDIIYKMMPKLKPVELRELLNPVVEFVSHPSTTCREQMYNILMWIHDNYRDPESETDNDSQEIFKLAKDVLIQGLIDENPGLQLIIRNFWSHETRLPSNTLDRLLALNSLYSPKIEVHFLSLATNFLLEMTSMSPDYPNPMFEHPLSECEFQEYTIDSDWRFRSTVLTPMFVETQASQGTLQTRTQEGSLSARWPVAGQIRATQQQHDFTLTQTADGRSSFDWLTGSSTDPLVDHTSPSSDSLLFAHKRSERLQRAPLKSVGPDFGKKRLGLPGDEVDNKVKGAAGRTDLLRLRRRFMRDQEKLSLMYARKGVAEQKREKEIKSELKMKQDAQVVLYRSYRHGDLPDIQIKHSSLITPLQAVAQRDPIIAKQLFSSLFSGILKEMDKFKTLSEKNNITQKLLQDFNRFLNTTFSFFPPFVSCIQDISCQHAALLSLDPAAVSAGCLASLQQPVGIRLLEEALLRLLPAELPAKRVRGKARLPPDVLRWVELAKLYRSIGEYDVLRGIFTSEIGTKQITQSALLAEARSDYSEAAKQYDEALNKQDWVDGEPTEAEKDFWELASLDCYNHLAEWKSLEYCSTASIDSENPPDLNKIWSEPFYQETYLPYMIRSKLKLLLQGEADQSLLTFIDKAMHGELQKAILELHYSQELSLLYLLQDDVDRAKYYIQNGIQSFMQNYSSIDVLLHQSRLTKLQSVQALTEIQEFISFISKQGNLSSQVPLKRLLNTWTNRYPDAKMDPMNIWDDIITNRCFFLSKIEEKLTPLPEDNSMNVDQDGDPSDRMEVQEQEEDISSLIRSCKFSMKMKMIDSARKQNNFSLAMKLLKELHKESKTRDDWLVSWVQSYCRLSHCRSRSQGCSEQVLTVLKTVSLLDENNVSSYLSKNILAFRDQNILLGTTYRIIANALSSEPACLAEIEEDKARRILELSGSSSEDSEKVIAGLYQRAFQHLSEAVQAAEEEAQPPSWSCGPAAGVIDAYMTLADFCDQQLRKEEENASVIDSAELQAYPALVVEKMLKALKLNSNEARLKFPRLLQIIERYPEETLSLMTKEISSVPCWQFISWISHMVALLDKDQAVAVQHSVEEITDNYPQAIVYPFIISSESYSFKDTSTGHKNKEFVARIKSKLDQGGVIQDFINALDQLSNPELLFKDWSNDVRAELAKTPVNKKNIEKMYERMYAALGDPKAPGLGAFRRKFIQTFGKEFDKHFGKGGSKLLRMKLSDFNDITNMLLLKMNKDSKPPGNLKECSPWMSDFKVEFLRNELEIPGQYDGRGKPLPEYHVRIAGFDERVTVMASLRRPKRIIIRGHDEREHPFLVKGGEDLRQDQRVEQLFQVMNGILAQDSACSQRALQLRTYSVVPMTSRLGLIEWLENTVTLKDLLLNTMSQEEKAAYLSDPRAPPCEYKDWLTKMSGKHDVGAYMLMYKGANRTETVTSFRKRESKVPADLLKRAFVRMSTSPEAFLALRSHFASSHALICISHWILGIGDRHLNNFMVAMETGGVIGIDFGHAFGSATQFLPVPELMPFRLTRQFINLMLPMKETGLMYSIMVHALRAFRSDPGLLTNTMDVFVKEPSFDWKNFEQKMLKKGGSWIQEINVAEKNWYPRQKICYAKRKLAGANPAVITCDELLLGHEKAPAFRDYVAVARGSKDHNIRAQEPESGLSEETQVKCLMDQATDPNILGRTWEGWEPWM
Sequence of RAF proto-oncogene serine/threonine-protein kinase (P04049 whole entry): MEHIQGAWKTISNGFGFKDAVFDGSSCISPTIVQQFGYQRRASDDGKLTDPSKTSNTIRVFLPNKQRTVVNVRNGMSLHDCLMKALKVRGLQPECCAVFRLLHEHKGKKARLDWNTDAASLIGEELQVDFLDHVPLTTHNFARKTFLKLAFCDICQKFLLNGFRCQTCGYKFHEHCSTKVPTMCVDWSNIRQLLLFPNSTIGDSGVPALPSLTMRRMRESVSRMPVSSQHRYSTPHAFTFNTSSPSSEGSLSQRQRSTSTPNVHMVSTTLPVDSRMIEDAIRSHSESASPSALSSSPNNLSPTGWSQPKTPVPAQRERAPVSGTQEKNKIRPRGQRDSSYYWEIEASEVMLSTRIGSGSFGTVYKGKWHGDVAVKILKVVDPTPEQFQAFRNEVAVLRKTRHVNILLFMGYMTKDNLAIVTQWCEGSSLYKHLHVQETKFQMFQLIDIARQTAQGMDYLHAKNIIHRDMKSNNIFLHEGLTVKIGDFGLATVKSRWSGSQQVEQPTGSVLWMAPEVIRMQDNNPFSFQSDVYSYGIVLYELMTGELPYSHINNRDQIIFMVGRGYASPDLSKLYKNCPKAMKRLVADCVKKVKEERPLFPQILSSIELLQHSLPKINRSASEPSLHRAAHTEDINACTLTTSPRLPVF
Sequence of Serine/threonine-protein kinase pim-1 (P11309 whole entry): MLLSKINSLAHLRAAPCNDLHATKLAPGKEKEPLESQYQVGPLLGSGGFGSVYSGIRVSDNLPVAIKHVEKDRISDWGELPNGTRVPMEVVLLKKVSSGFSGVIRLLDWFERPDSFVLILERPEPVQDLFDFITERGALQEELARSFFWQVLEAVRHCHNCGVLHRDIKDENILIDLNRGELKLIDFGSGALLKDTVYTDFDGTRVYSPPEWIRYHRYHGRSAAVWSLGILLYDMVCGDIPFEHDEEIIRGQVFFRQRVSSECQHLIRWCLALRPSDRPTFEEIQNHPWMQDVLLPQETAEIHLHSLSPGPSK

Take `O=c1cc(-c2cccc3c2Sc2ccccc2S3)oc(N2CCOCC2)c1`: in the data set on LNCaP [1], the outcome was Active.
Consider `c1ccc(-c2oc3ncnc(NC[C@@H]4CCCO4)c3c2-c2ccccc2)cc1`, for which the IC50 result in data set [2] was “Not Active”; in [3], “Not Active”; in data set [5], “Not Active”; in data set [6], 0.872 µM; in data set [7], “Not Active”; in [8] it was 0.706 µM. For the same compound, the half-inhibitory concentration (IC50) entry (in data set [10]; in data set [11]; in data set [13]; at Insulin receptor; in data set [14]; in [15]) was “Not Active” each time. In addition, the IC50 entry is “Not Active” at Wee1-like protein kinase; “Not Active” in data set [18]; “Not Active” in [19]; 0.347 µM in data set [21]; “Not Active” in data set [23]; “Not Active” in [24]. Also, the concentration for half-maximal inhibition (IC50) in data set [25] was 0.432 µM; in [26], “Not Active”; in [27], “Not Active”; in data set [29], “Not Active”; in data set [30], “Not Active”; at Activated CDC42 kinase 1, 0.0216 µM. Further, the concentration for half-maximal inhibition (IC50) entry in data set [31], in data set [32], in data set [33] and in [35] was “Not Active” in each case. The Activity is listed as 38% in the data set with LNCaP [4], “Non-Toxic” in data set [16] and about 50% with LNCaP [34]. Besides, the outcome in the data set with LNCaP [9], with LNCaP [12], with LNCaP [17], in the data set on LNCaP [1] and with LNCaP [20] was Active. Further, the inhibition result in the data set with LNCaP [22] was “inactive”. In addition, the inhibition result in the data set with LNCaP [28] was “Active”.
For `CN[C@@H]1C[C@H]2O[C@@](C)([C@@H]1OC)n1c3ccccc3c3c4c(c5c6ccccc6n2c5c31)C(=O)NC4` [STAUROSPORINE], the concentration for half-maximal inhibition (IC50) entry in [19] was “Not Active”; in data set [29], “Not Active”; in data set [30], “Not Active”; in data set [35] (read-out: IC50) it was over 20 µM.
As to `C[S+](C)[O-]` [DIMETHYL SULFOXIDE], the Activity result in [16] is “Non-Toxic”.
